Calls of active or inactive are those of the source.
Tests used:
HCT-116 = experiment: Antiproliferative activity against human HCT116 cells assessed as reduction in cell viability measured after 72 hrs by MTT assay; assay type: functional, cell-based
Outline: (§1)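 Cells seeded 5×10^3/well, cultured overnight, then exposed to 10, 1, 0.1, 0.01, 0.001 and 0.0001 µM (from 10 mM DMSO stocks diluted in medium; vehicle 1% DMSO PBS) for 72 h at 37 °C. Medium replaced with 0.5 mg/mL MTT for 4 h, formazan dissolved in DMSO, A570 read. IC50 as mean ± SD of three independent experiments.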

A549 [1] = experiment: Antiproliferative activity against human A549 cells assessed as reduction in cell viability measured after 72 hrs by MTT assay; assay type: functional, cell-based; outline: as §1
HL-60 = experiment: Antiproliferative activity against human HL60 cells incubated for 96 hrs by cell-titer-Glo luminescent assay; assay type: functional, cell-based; conditions: HL-60, 96 h
SH-SY5Y = experiment: Antiproliferative activity against human SH-SY5Y cells assessed as reduction in cell viability measured after 72 hrs by MTT assay; assay type: functional, cell-based
Outline: (§2)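 Cells seeded at 5×10^3 per well and cultured overnight, then exposed for 72 h at 37 °C to six concentrations from 10 µM down to 0.0001 µM (from 10 mM DMSO stock diluted in medium; vehicle 1% DMSO in PBS). MTT at 0.5 mg/mL was added for 4 h, formazan dissolved in DMSO, and A570 read. IC50 given as mean ± SD of three independent experiments.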

A549 [2] = experiment: Cell cycle arrest in human A549 cells assessed as accumulation at S phase at 30 nM after 24 hrs by propidium iodide/RNase A staining-based flow cytometric analysis (reference value: 12.57%); assay type: functional
A549 [3] = experiment: Cell cycle arrest in human A549 cells assessed as accumulation at G1 phase at 30 nM after 24 hrs by propidium iodide/RNase A staining-based flow cytometric analysis (reference value: 57.41%); assay type: functional
MDA-MB-231 = experiment: Antiproliferative activity against human MDA-MB-231 cells assessed as reduction in cell viability measured after 72 hrs by MTT assay; assay type: functional, cell-based; conditions: MDA-MB-231, 72 h; outline: as §2
A549 [4] = experiment: Induction of apoptosis in human A549 cells assessed as viable cells at 30 nM after 12 hrs by Annexin-V FITC/propidium iodide staining based flow cytometric analysis (reference value: 97.18%); assay type: functional; conditions: A549, 12 h, read-out: Activity
A-375 = experiment: Antiproliferative activity against human A375 cells assessed as reduction in cell viability measured after 72 hrs by MTT assay; assay type: functional, cell-based; conditions: A-375, 72 h; outline: as §2
MCF7 = experiment: Antiproliferative activity against human MCF7 cells assessed as reduction in cell viability measured after 72 hrs by MTT assay; assay type: functional, cell-based; conditions: MCF7, 72 h; outline: as §2
A549 [5] = experiment: Inhibition of colony formation in human A549 cells at 10 nM incubated for 3 days followed by further incubation in drug-free medium and measured after 15 days by crystal violet staining-based inverted microscopic analysis; assay type: functional, cell-based
Outline: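 A549 cells were plated at 500 per well in 2 mL medium for 24 h, then treated for 3 days, with drug-free medium replaced every 3 days afterwards. At day 15 after plating, colonies were fixed in 95% ethanol for 15 min, stained with 0.1% crystal violet, and counted; a colony was defined as more than 100 cells. Mean ± SD of three independent experiments.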

A549 [6] = experiment: Induction of apoptosis in human A549 cells assessed as late apoptotic cells at 30 nM after 12 hrs by Annexin-V FITC/propidium iodide staining based flow cytometric analysis (reference value: 1.22%); assay type: functional
A549 [7] = experiment: Cell cycle arrest in human A549 cells assessed as accumulation at G2 phase at 30 nM after 24 hrs by propidium iodide/RNase A staining-based flow cytometric analysis (reference value: 30.02%); assay type: functional
PC-3 = experiment: Antiproliferative activity against human PC3 cells incubated for 72 hrs by 14C-thymidine incorporation assay; assay type: functional, cell-based; conditions: PC-3, 72 h
A549 [8] = experiment: Induction of apoptosis in human A549 cells assessed as necrotic cells at 30 nM after 12 hrs by Annexin-V FITC/propidium iodide staining based flow cytometric analysis (reference value: 1.28%); assay type: functional
A549 [9] = experiment: Induction of apoptosis in human A549 cells assessed as early apoptotic cells at 30 nM after 12 hrs by Annexin-V FITC/propidium iodide staining based flow cytometric analysis (reference value: 0.32%); assay type: functional
A549 [10] = experiment: Inhibition of elongation factor 1-alpha1 expression in human A549 cells at 100 nM after 24 hrs by Western blot analysis; assay type: functional
[11] = Homo sapiens, HCT-116, 72 h, read-out: IC50
[12] = Homo sapiens, A549, 72 h, read-out: IC50

Row | Compound | IC50 (HCT-116; [11]) [µM] | IC50 (A549 [1]; [12]) [µM] | further results
1 | CC[C@H](C)[C@H]1C(=O)N[C@H](Cc2cc(Cl)c(O)c(Cl)c2)C(=O)N[C@@H](C(C)(C)O)C(=O)O[C@H](c2ccccc2)[C@H](C)/C=C/C=C(\C)[C@H](OC)C/C=C(\C)C(=O)N1C | 0.0167 | 0.0101 | –
2 | CO[C@@H]1C/C=C(\C)C(=O)N(C)[C@@H](C(C)C)C(=O)N[C@H](Cc2cc(Cl)c(O)c(Cl)c2)C(=O)N[C@@H](C(C)C)C(=O)O[C@H](c2ccccc2)[C@H](C)/C=C/C=C/1C | 0.0421 | 0.0216 | –
3 | CC/C1=C\C=C\[C@@H](C)[C@@H](c2ccccc2)OC(=O)[C@H](C(C)C)NC(=O)[C@@H](Cc2cc(Cl)c(O)c(Cl)c2)NC(=O)[C@H](C(C)C)N(C)C(=O)/C(C)=C/C[C@H]1OC | 0.0603 | 0.0131 | –
4 | CC[C@H](C)[C@H]1C(=O)N[C@H](Cc2cc(Cl)c(O)c(Cl)c2)C(=O)N[C@@H](C(C)(C)O)C(=O)O[C@H](c2ccccc2)[C@H](C)/C=C/C=C(\C)[C@H](OC)C[C@@H]2O[C@@]2(C)C(=O)N1C | 0.017 | 0.0131 | IC50 (HL-60): 0.012 µM; IC50 (SH-SY5Y): 0.0021 µM; Activity (A549 [2]): 7.38%; Activity (A549 [3]): 43.21%; IC50 (MDA-MB-231): 0.0075 µM; viability at 0.03 µM (A549 [4]): 61.6%; IC50 (A-375): 0.0024 µM; IC50 (MCF7): 0.0087 µM; inhibition (A549 [5]): Active; Activity (A549 [6]): 22.88%; Activity (A549 [7]): 49.41%; IC50 (PC-3): 0.001 µM; Activity (A549 [8]): 11.44%; Activity (A549 [9]): 4.11%
5 | CC[C@H](C)[C@H]1C(=O)N[C@H](Cc2ccc(O)c(OC)c2)C(=O)N[C@@H](C(C)(C)O)C(=O)O[C@H](c2ccccc2)[C@H](C)/C=C/C=C(\C)[C@H](OC)C[C@@H]2O[C@@]2(C)C(=O)N1C | 0.0252 | 0.0037 | –
6 | CC[C@H](C)[C@H]1C(=O)N[C@H](Cc2cc(Cl)c(O)c(Cl)c2)C(=O)N[C@@H](C(C)(C)O)C(=O)O[C@H](c2ccccc2)C/C=C/C=C(\C)[C@H](OC)C[C@@H]2O[C@@]2(C)C(=O)N1C | 0.0782 | 0.0903 | –
7 | CO[C@@H]1C[C@@H]2O[C@@]2(C)C(=O)N(C)[C@@H](C(C)C)C(=O)N[C@H](Cc2cc(Cl)c(O)c(Cl)c2)C(=O)N[C@@H](C(C)(C)O)C(=O)O[C@H](c2ccccc2)[C@H](C)/C=C/C=C/1C | 0.0067 | 0.0035 | inhibition at 0.1 µM (A549 [10]; A549, 24 h): 100%
8 | CO[C@@H]1C/C=C(\C)C(=O)N(C)[C@@H](C(C)C)C(=O)N[C@H](Cc2cc(Cl)c(O)c(Cl)c2)C(=O)N[C@@H](CC(C)C)C(=O)O[C@H](c2ccccc2)[C@H](C)/C=C/C=C/1C | > 0.1 | > 0.1 | –
9 | CC[C@H](C)[C@H]1C(=O)N[C@H](Cc2ccccc2)C(=O)N[C@@H](C(C)(C)O)C(=O)O[C@H](c2ccccc2)[C@H](C)/C=C/C=C(\C)[C@H](OC)C[C@@H]2O[C@@]2(C)C(=O)N1C | 0.0209 | 0.0143 | –
10 | CC[C@H](C)[C@@H]1NC(=O)[C@]2(C)O[C@H]2C[C@@H](OC)/C(C)=C/C=C/[C@@H](C)[C@@H](c2ccccc2)OC(=O)[C@H](C(C)(C)O)NC(=O)[C@@H](Cc2cc(Cl)c(O)c(Cl)c2)NC1=O | > 1 | 0.557 | –
11 | CO[C@@H]1C[C@@H]2O[C@@]2(C)C(=O)N[C@@H](C(C)C)C(=O)N[C@H](Cc2cc(Cl)c(O)c(Cl)c2)C(=O)N[C@@H](C(C)(C)O)C(=O)O[C@H](c2ccccc2)[C@H](C)/C=C/C=C/1C | – | – | IC50 (HCT-116; hct-116): Not Active; inhibition (A549 [10]): inactive; IC50 (A549 [1]; a549): Not Active
12 | CC[C@H](C)[C@H]1C(=O)N[C@H](Cc2cc(Cl)c(O)c(Cl)c2)C(=O)N[C@@H](C(C)C)C(=O)O[C@H](c2ccccc2)[C@H](C)/C=C/C=C(\C)[C@H](OC)C[C@@H]2O[C@@]2(C)C(=O)N1C | 0.0105 | 0.0032 | –
13 | CO[C@@H]1C/C=C(\C)C(=O)N(C)[C@@H](C(C)C)C(=O)N[C@H](Cc2ccccc2)C(=O)N[C@@H](C(C)C)C(=O)O[C@H](c2ccccc2)C/C=C/C=C/1C | > 0.1 | > 0.1 | –
14 | CO[C@@H]1C/C=C(\C)C(=O)N(C)[C@@H](C(C)C)C(=O)N[C@H](Cc2ccccc2)C(=O)N[C@@H](C(C)C)C(=O)O[C@H](c2ccccc2)[C@H](C)/C=C/C=C/1C | > 0.1 | > 0.1 | –
15 | COc1cccc2c1C(=O)c1c(O)c3c(c(O)c1C2=O)C[C@@](O)(C(=O)CO)C[C@@H]3O[C@H]1C[C@H](N)[C@H](O)[C@H](C)O1 [DOXORUBICIN] | 0.366 | 0.459 | –
16 | CO[C@@H]1C/C=C(\C)C(=O)N(C)[C@@H](C(C)C)C(=O)N[C@H](Cc2ccc(O)cc2)C(=O)N[C@@H](C(C)C)C(=O)O[C@H](c2ccccc2)[C@H](C)/C=C/C=C/1C | 0.0597 | 0.0359 | –
17 | CC[C@H](C)[C@H]1C(=O)N[C@H](Cc2cc(Cl)c(O)c(Cl)c2)C(=O)N[C@@H](C(C)(C)O)C(=O)O[C@H](c2ccccc2)[C@H](C)/C=C/C=C(\C)[C@H](OC)C/C=C/C(=O)N1C | 0.124 | 0.0405 | –
